Our source for the Activity and MIC values is ChEMBL document CHEMBL4837237, “Broomeanamides: Cyclic Octapeptides from an Isolate of the Fungicolous Ascomycete Sphaerostilbella broomeana from India” (J Nat Prod, 2021).

The structures appear in SMILES notation. In brackets after ≈: the same amount, converted by molar mass. Activity calls are given as the source filed them. The rule behind the calls is not given here. Square brackets hold non-standard residues; d marks the D form. Peptide text beside a SMILES is read from it. ξ: configuration not given here. NMeF = CN[C@@H](Cc1ccccc1)C(=O)O; Ile(3ξ) = CCC(C)[C@H](N)C(=O)O; NMeL = CN[C@@H](CC(C)C)C(=O)O; NMeV = CN[C@H](C(=O)O)C(C)C

Assay [1] concerns Staphylococcus aureus. The experiment in a line: Antibacterial activity against Staphylococcus aureus ATCC 29213 assessed as bacterial growth inhibition at 50 ug/disk measured after 24 to 72 hrs by disk diffusion assay. The format is functional, organism-based. The settings on record: time 24-72 hrs. In outline: (§1)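 Agar disk diffusion. Inoculum suspension (1–3 mL) mixed into 100 mL autoclaved medium cooled to 45 °C: yeast malt agar for the yeast, tryptic soy agar for the bacterium. Poured as 5 mL plates. 6.25 mm paper disks loaded with 50 μg sample, solvent evaporated. Incubated at room temperature 24–72 h. Amphotericin or gentamicin at 25 μg/disk as positive controls.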

Assay [2] deals with Candida albicans. The experiment in a line: Antifungal activity against Candida albicans ATCC10231 assessed as fungal growth inhibition at 50 ug/disk measured after 24 to 72 hrs by disk diffusion assay. The class given is functional, organism-based. The settings on record: time 24-72 hrs. Summed up: as §1
(In general: A growth-free zone around the sample is the usual read-out of agar diffusion tests.)

Assay [3] has as its system Staphylococcus aureus. The experiment in a line: Antibacterial activity against Staphylococcus aureus ATCC 43300 assessed as bacterial growth inhibition incubated for 24 hrs by alamarBlue dye based assay. The class given is functional. Summed up:
(§2)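 Broth MIC, modified CLSI method. Overnight cultures diluted to OD600 0.8 in PBS, then 1000-fold in MOPS-buffered RPMI-1640. Exposed to serial dilutions from 0.25 to 128 μM. Growth read by adding 10% alamarBlue. S. aureus ATCC 43300: 24 h at 37 °C. C. albicans ATCC 10231: 48 h at 23 °C. C. neoformans H99: 48 h at 23 and at 37 °C. Controls: chlortetracycline + streptomycin (bacterium), amphotericin B (fungi).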
(Alamar Blue is a resazurin reagent that responds to reducing activity.)

Assay [4] relates to Candida albicans. The experiment in a line: Antifungal activity against Candida albicans ATCC 10231 assessed as fungal growth inhibition incubated for 48 hrs by alamarBlue dye based assay. The class given is functional. Summed up: as §2
The subject of assay [5] is Cryptococcus neoformans. The experiment in a line: Antifungal activity against Cryptococcus neoformans H99 assessed as fungal growth inhibition incubated for 48 hrs at 23 degC by alamarBlue dye based assay. The format is functional. In outline:
as §2

The test system of assay [6] is Cryptococcus neoformans. The experiment in a line: Antifungal activity against Cryptococcus neoformans H99 assessed as fungal growth inhibition incubated for 48 hrs at 37 degC by alamarBlue dye based assay. The class given is functional. Summed up:
as §2

Regarding `O=C1N[C@@H](Cc2ccccc2)C(=O)N2CCC[C@@H]12`, the outcome in the assay with Staphylococcus aureus [1] and in the assay on Candida albicans [2] was inactive.
In the case of `O=C1/C(=C/c2ccccc2)NC(=O)C2(O)CCCN12` (configuration not stated), the outcome in the assay on Staphylococcus aureus [1] and with Candida albicans [2] was inactive.
On to `O=C1N/C(=C\c2ccccc2)C(=O)N2CCCC12` (configuration not stated), for which the outcome in the assay on Staphylococcus aureus [1] and in the assay on Candida albicans [2] was inactive.
With `CCC(C)[C@@H]1NC(=O)[C@H](CC(C)C)N(C)C(=O)[C@H](C(C)C)N(C)C(=O)[C@H](C)NC(=O)[C@H](Cc2ccccc2)N(C)C(=O)[C@@H]2CCCN2C(=O)[C@H](C(C)C)NC(=O)[C@H](CC(C)C)N(C)C1=O` (some centres not stated) (cyclo(A[NMeV][NMeL][Ile(3ξ)][NMeL]VP[NMeF])), the result with Staphylococcus aureus [1] and in the assay on Candida albicans [2] was Active. For the same molecule, the MIC in the assay with Staphylococcus aureus [3] amounted to 128 µg/mL (≈ 141 µM); with Candida albicans [4], 64 µg/mL (≈ 70.4 µM); with Cryptococcus neoformans [5], 128 µg/mL (≈ 141 µM); in the assay on Cryptococcus neoformans [6] it was 8 µg/mL (≈ 8.8 µM).
For the molecule `C[C@@H]1[C@H](O)[C@@H](C)/C=C/C=C/C=C/C=C/C=C/C=C/C=C/[C@H](O[C@@H]2O[C@H](C)[C@@H](O)[C@H](N)[C@@H]2O)C[C@@H]2O[C@](O)(C[C@@H](O)C[C@@H](O)[C@H](O)CC[C@@H](O)C[C@@H](O)CC(=O)O[C@H]1C)C[C@H](O)[C@H]2C(=O)O` [AMPHOTERICIN B], the MIC with Cryptococcus neoformans [5] and with Cryptococcus neoformans [6] was 0.85 µg/mL (≈ 0.92 µM) each time.
As for `CC(C)C[C@H]1C(=O)N[C@@H](C(C)C)C(=O)N2CCC[C@H]2C(=O)N(C)[C@@H](Cc2ccccc2)C(=O)N[C@@H](C)C(=O)N(C)[C@@H](C(C)C)C(=O)N(C)[C@@H](CC(C)C)C(=O)N[C@@H](C(C)C)C(=O)N1C` (cyclo(A[NMeV][NMeL]V[NMeL]VP[NMeF])), in the assay with Staphylococcus aureus [1], the outcome was Active.
`CN1C(=O)C2CCCN2C(=O)/C1=C/c1ccccc1` (configuration not stated): the outcome in the assay on Staphylococcus aureus [1] and in the assay on Candida albicans [2] was inactive.

What is called MIC is the lowest concentration that inhibits growth of the organism.
